From PubChem BioAssay AID624020 (Broad Institute, 2012)
Calls of active or inactive are those of the source.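 Rule for the calls: active = fitted curve reaching 35% inhibition at both 405 and 600 nm absorbance, in duplicate, within twice the top valid dose; inactive = the rest, including signal rising instead of falling.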

Experiments:
[1] = P. aeruginosa growth delay under iron chelation, dose response, pyoverdine/PvdQ inhibitor project, absorbance 405 nm, dry powder, set 3 (AID 624020); conditions: P. aeruginosa growth + EDDHA, pyoverdine absorbance 405 nm; at 50 µM (top of the series)
How it was run: (§1)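 Incubation: Bacteria-compound culture for 24–30 h at 37 °C, humidified | Material: Pseudomonas aeruginosa strain ATCC 15692, whole bacteria | Amount: Bacterial inoculum at final OD600 of 0.0000005 | Doses: 3-fold dilution series, 10 mM stock | Probe or stimulus: EDDHA, 2 µM final | Measured by: Absorbance at 405 nm reflecting pyoverdine production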

[2] = test system: P. aeruginosa growth + EDDHA, pyoverdine absorbance 405 nm; assay: as above
How it was run: as §1

Compound	activity change, negative = inhibition [1]	AC35 [2]
Cc1ccc(C(C#N)c2ccc(Cl)cc2)nc1C#N (centres undefined)	5.29% (inactive)	
N#CC(c1ccc(F)cc1)c1cccc(C(F)(F)F)n1 (centres undefined)		44.8 µM
N#CC(c1ccc(Cl)cc1)c1cccc(Cl)n1 (centres undefined)		33.5 µM
N#CC(c1ccc(Cl)cc1)c1ccc(Cl)cn1 (centres undefined)	-3.9% (inactive)	
CCCCC(C#N)c1ccc(F)cc1 (centres undefined)	8.04% (inactive)	
N#CC(c1ccc(C(F)(F)F)cc1)c1cccc(C(F)(F)F)n1 (centres undefined)	20.5% (inactive)	
N#CC(c1ccc(C(F)(F)F)cc1)c1cccc(Cl)n1 (centres undefined)	17.5% (inactive)	
N#CC(CC1CC1)c1ccc(Cl)cc1 (centres undefined)	3.25% (inactive)	
N#Cc1ccc(C(C#N)c2ccc(Cl)cc2)nc1 (centres undefined)	5.84% (inactive)	
N#CC(c1cccc(Cl)n1)c1ccc(Cl)cc1Cl (centres undefined)	0.286% (inactive)	
N#Cc1cccc(C(C#N)c2ccc(Cl)cc2Cl)n1 (centres undefined)	-0.74% (inactive)	
CCCCC(C#N)c1ccc(Cl)cc1Cl (centres undefined)	14.9% (inactive)	
Cc1ccc(C(C#N)c2ccccc2OC(F)(F)F)nc1C#N (centres undefined)	9.74% (inactive)	
N#CC(c1ccc(Cl)cc1)c1ccc(C(F)(F)F)c(Cl)n1 (centres undefined)	-1.44% (inactive)	
N#Cc1cccc(C(C#N)c2ccc(Cl)cc2F)n1 (centres undefined)	7.99% (inactive)	
N#Cc1cccc(C(C#N)c2ccc(Cl)cc2)n1 (centres undefined)	3.83% (inactive)	
N#CC(c1ccc(C(F)(F)F)c(Cl)n1)c1ccc(Cl)cc1Cl (centres undefined)		> 50 µM (inactive)
CCCCC(C#N)c1ccccc1OC(F)(F)F (centres undefined)	-1.21% (inactive)	
N#CC(c1cccc(C(F)(F)F)n1)c1ccc(Cl)cc1F (centres undefined)	-4.42% (inactive)	
COc1cccc(C(C#N)c2ccc(F)cc2)n1 (centres undefined)	9.45% (inactive)	

Compound	activity change, negative = inhibition [1]	AC35 [2]
N#CC(c1ccc(Cl)cc1Cl)c1ncccc1Cl (centres undefined)	13% (inactive)	
N#Cc1ccc(C(C#N)c2ccc(Cl)cc2Cl)nc1 (centres undefined)	4.54% (inactive)	
N#CC(c1cccc(C(F)(F)F)n1)c1ccccc1OC(F)(F)F (centres undefined)	7.17% (inactive)	
N#CC(c1ccc(Cl)cc1)c1ccc(C(F)(F)F)cn1 (centres undefined)	8.01% (inactive)	
CC(C)CC(C#N)c1ccc(Cl)cc1 (centres undefined)	3.56% (inactive)	
N#Cc1cccc(C(C#N)c2ccccc2OC(F)(F)F)n1 (centres undefined)	4.22% (inactive)	
N#CC(c1ccc(C(F)(F)F)c(Cl)n1)c1ccc(Cl)cc1F (centres undefined)	2.37% (inactive)	
N#CC(c1cccc(Cl)n1)c1ccccc1OC(F)(F)F (centres undefined)	-0.322% (inactive)	
CCCCC(C#N)c1ccc(C(F)(F)F)cc1 (centres undefined)	16.2% (inactive)	
Cc1ccc(C(C#N)c2ccc(F)cc2)nc1C#N (centres undefined)	4.87% (inactive)	
N#CC(c1ccc(C(F)(F)F)cc1)c1ccc(C(F)(F)F)c(Cl)n1 (centres undefined)	20.8% (inactive)	
N#CC(c1ccc(Cl)cc1)c1cccc(C(F)(F)F)n1 (centres undefined)		16.8 µM
CCCCC(C#N)c1ccc(Cl)cc1F (centres undefined)	15.6% (inactive)	
N#CC(c1ccc(C(F)(F)F)c(Cl)n1)c1ccccc1OC(F)(F)F (centres undefined)	-1.95% (inactive)	
CCCC(C#N)c1ccc(Cl)cc1 (centres undefined)	-9% (inactive)	
Cc1ccc(C(C#N)c2ccc(Cl)cc2)nc1 (centres undefined)	7.58% (inactive)	
CC(C#N)(c1ccc(Cl)cc1)c1ccc(C(F)(F)F)cn1 (centres undefined)	9.6% (inactive)	
Cc1cccc(C(C#N)c2ccc(Cl)cc2)n1 (centres undefined)	14% (inactive)	
CCCCC(C#N)c1ccc(Cl)cc1 (centres undefined)	-10.7% (inactive)	
